{"source": "ChEMBL document CHEMBL1151910", "about": "“Synthesis and antirhinovirus activity of new 3-benzyl chromene and chroman derivatives” (Bioorg Med Chem, 2009)", "key": {"[1]": {"experiment": "Cytotoxicity against human HeLa Ohio cells assessed as maximal non-cytotoxic concentration after 3 days by XTT assay", "type": "cell-based", "details": "read-out: MNCC; call rule not given here"}, "[2]": {"experiment": "Cytotoxicity against human HeLa Ohio cells after 3 days by XTT assay", "type": "cell-based", "details": "read-out: TC50"}, "rhinovirus A1B [3]": {"test_system": "rhinovirus A1B", "experiment": "Antiviral activity against HRV 1B infected in human HeLa Ohio cells assessed as reduction in viral plaque formation after 3 days by neutral red uptake assay", "type": "functional, organism-based, Human rhinovirus 1B", "details": "Rhinovirus A, 72 h", "method_in_brief": "(§1)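 HeLa (Ohio) monolayers were infected with enough virus for about 100 plaques per well, adsorbed 1 h at 33 °C, then overlaid with plaque medium with or without fourfold drug dilutions. After 3 days at 33 °C, cells were stained with neutral red (0.2 mg/mL in PBS pH 7.4) and plaques counted. IC50 was read from a plot of % plaque reduction vs log dose against mock-treated control.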"}, "rhinovirus A1B [4]": {"test_system": "rhinovirus A1B", "experiment": "Antiviral activity against HRV 1B infected in human HeLa Ohio cells assessed as reduction in viral plaque formation at maximum non-cytotoxic concentration after 3 days by neutral red uptake assay", "type": "functional, Human rhinovirus 1B", "method_in_brief": "(§2)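 Plaque reduction on HeLa (Ohio) monolayers, with dosing starting from the maximum non-cytotoxic concentration. Virus was adsorbed 1 h at 33 °C, then cells got plaque overlay with fourfold drug dilutions, 3 days at 33 °C, and neutral red staining. Values are % plaque reduction at that concentration vs mock-treated control.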"}, "rhinovirus B14 [5]": {"test_system": "rhinovirus B14", "experiment": "Antiviral activity against HRV 14 infected in human HeLa Ohio cells assessed as reduction in viral plaque formation after 3 days by neutral red uptake assay", "type": "functional, organism-based", "method_in_brief": "as §1"}, "rhinovirus B14 [6]": {"test_system": "rhinovirus B14", "experiment": "Antiviral activity against HRV 14 infected in human HeLa Ohio cells assessed as reduction in viral plaque formation at maximum non-cytotoxic concentration after 3 days by neutral red uptake assay", "type": "functional", "method_in_brief": "as §2"}, "[7]": {"experiment": "Therapeutic index, ratio of TC50 for human HeLa Ohio cells to IC50 for HRV1B infected in human HeLa Ohio cells", "type": "cell-based", "details": "read-out: TI"}}, "data": [{"smiles": "Clc1ccc(C2CCc3cc(Cl)ccc3O2)cc1", "note": "(stereo unspecified)", "values": [{"measurement": "MNTC at 72 h", "setting": "[1]", "value": 25, "unit": "µM"}]}, {"smiles": "Clc1ccc2c(c1)CC(Cc1ccccc1)CO2", "note": "(stereo unspecified)", "values": [{"measurement": "MNTC at 72 h", "setting": "[1]", "value": 25, "unit": "µM"}]}, {"smiles": "Clc1ccc2c(c1)C/C(=C/c1ccccc1)CO2", "values": [{"measurement": "MNTC at 72 h", "setting": "[1]", "value": 25, "unit": "µM"}]}, {"smiles": "C1=C(Cc2ccccc2)COc2ccccc21", "values": [{"measurement": "MNTC at 72 h", "setting": "[1]", "value": 25, "unit": "µM"}]}, {"smiles": "c1ccc(CC2COc3ccccc3C2)cc1", "note": "(stereo unspecified)", "values": [{"measurement": "MNTC at 72 h", "setting": "[1]", "value": 25, "unit": "µM"}]}, {"smiles": "C(=C1/COc2ccccc2C1)/c1ccccc1", "values": [{"measurement": "MNTC at 72 h", "setting": "[1]", "value": 25, "unit": "µM"}]}, {"smiles": "O[C@H]1c2cc(Cl)ccc2OC[C@H]1Cc1ccc(Cl)cc1", "note": "(relative stereo)", "values": [{"measurement": "MNTC at 72 h", "setting": "[1]", "value": 25, "unit": "µM"}]}, {"smiles": "O[C@H]1c2ccccc2OC[C@H]1Cc1ccc(Cl)cc1", "note": "(relative stereo)", "values": [{"measurement": "MNTC at 72 h", "setting": "[1]", "value": 12.5, "unit": "µM"}]}, {"smiles": "O[C@H]1c2ccccc2OC[C@H]1Cc1ccccc1", "note": "(relative stereo)", "values": [{"measurement": "CC50 at 72 h", "setting": "[2]", "value": 150, "unit": "µM"}, {"measurement": "MNTC at 72 h", "setting": "[1]", "value": 25, "unit": "µM"}, {"measurement": "IC50", "setting": "rhinovirus A1B [3]", "value": 3.49, "unit": "µM"}, {"measurement": "inhibition (INH)", "setting": "rhinovirus A1B [4]", "value": 50, "unit": "%"}, {"measurement": "IC50", "setting": "rhinovirus B14 [5]; Rhinovirus B, HeLa, 72 h", "value": "> 25", "unit": "µM"}, {"measurement": "inhibition (INH)", "setting": "rhinovirus B14 [6]", "value": 15.9, "unit": "%"}, {"measurement": "selectivity ratio", "setting": "[7]", "value": 43}]}, {"smiles": "O[C@H]1c2ccccc2OC[C@@H]1Cc1ccccc1", "note": "(relative stereo)", "values": [{"measurement": "CC50 at 72 h", "setting": "[2]", "value": "> 200", "unit": "µM"}, {"measurement": "MNTC at 72 h", "setting": "[1]", "value": 25, "unit": "µM"}, {"measurement": "IC50", "setting": "rhinovirus A1B [3]", "value": 3.59, "unit": "µM"}, {"measurement": "inhibition (INH)", "setting": "rhinovirus A1B [4]", "value": 50, "unit": "%"}, {"measurement": "IC50", "setting": "rhinovirus B14 [5]; hela", "value": "Not Active"}, {"measurement": "selectivity ratio", "setting": "[7]", "value": "> 55.7"}]}]}
